High-throughput results as filed in PubChem BioAssay.
CSN deneddyl inh: blocks human CSN-mediated cullin deneddylation | Q92905 | Purified CSN, SCF-Nedd8-OG deneddylation, fluorescence polarization | inhibition, % at 12.5 µM | 0.38% of 360,000 active | AID 651999;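 active = pattern-corrected inhibition above about 35%, with an unprinted fluorescence ratio check between 0.5 and 1.5, limit read from the data, passing the limit was not always enough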;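 also: 0% = enzyme with substrate and 100% = substrate without enzyme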
Target sequence (Q92905 whole entry, looked up, one chain of several): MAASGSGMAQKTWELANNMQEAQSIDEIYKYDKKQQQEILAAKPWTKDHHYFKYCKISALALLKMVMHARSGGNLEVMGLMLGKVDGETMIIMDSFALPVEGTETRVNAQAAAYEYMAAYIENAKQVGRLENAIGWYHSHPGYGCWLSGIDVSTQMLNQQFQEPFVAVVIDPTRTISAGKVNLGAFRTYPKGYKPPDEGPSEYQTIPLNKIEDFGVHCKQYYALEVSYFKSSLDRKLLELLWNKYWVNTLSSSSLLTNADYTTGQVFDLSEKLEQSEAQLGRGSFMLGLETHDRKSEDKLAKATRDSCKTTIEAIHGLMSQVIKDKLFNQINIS
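Material: purified human Csn5 enzyme expressed in HEK293T cells / Medium: Tris buffer pH 7.5, NaCl, DTT, Tween-20, trehalose, ovalbumin / Compound dosing: 12.5 µM single point / Schedule: 90 min incubation of compound, enzyme and substrate at room temperature / Signal: fluorescence polarization of the substrate / Control set: no-enzyme wells high, enzyme-with-substrate wells low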
HNF4A DNA FP: change in binding of human HNF4 alpha to DNA; P41235; HNF4a-FITC DNA binding, fluorescence polarization, 1 h; activity change, % at 10 µM; 0.3% of 360,000 active; in the data active = activity change above about 30%, passing the limit was not always enough
Rpn11 block: blocks the human proteasome subunit Rpn11; calls only at 20 µM; AID 588493; 0.59% of 360,000 active; human 26S proteasome, Ub4-pepOG fluorescence polarization; 20S core pre-blocked with epoxomicin;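 active = inhibition at 20 µM, scaled to each plate's controls, above about 33%, limit read from the data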
TPT1 inh: C. albicans TPT1 enzyme inhibition; 0.81% of 300,000 active; recombinant caTPT1, FP RNA substrate dephosphorylation; inhibition, % at 5 µM; AID 1962;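 active = inhibition above the mean of all tested compounds plus 3 SD, set per screening campaign, cut at about 24% in these data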;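 also: plate controls were DMSO alone for no effect and ferristatin control at 100 nM for full effect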
caTPT1 confirm: confirmation of Candida albicans TPT1 inhibitors. shares compounds with TPT1 inh. recombinant caTPT1, fluorescence polarization, RNase T1 coupled. inhibition, % at 5 µM. 74% of 2,400 active. AID 2149;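 active = inhibition above the primary screen limit, the mean inhibition of all tested compounds plus 3 SD, cut at about 25% in these data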
RNase T1 inh: RNase T1 inhibition in TPT1 counter-screen. inhibition, % at 5 µM. AID 2153. RNase T1 cleavage, fluorescence polarization, 1536-well. 83% of 2,400 active. shares compounds with TPT1 inh;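 active = inhibition above the solvent-only control well mean plus 3 SD, limit set per screening run, cut at about 23% in these data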;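 also: plate controls were DMSO wells with enzyme for no effect and wells without RNase T1 for full effect; inhibitors block cleavage so intact labeled substrate keeps polarization high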
Target sequence (P00651 whole entry, looked up): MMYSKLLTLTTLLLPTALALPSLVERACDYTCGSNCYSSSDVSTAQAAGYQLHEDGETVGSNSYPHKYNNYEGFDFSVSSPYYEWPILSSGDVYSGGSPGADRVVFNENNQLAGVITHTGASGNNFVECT
Active calls of the source: *; i = inactive; nt = no result given; + = active, no number; ! = not confirmed by another sample. Only some compounds are listed: those with a hit (about 1.5% of all), similar ones and a draw of the others.

SMILES	CSN deneddyl inh	HNF4A DNA FP	Rpn11 block	TPT1 inh	others
CCCCCCn1c(O)c(C=NCCCn2ccnc2)c(=O)[nH]c1=O	53.0*	67.1*	nt	133.5*	caTPT1 confirm=72.9*;RNase T1 inh=89.0*
Cc1ccc(/C=C2/Sc3ccc(C(=O)N4CCC5(CC4)OCCO5)cc3NC2=O)cc1	-15.7	1.8	i	-14.6
COc1cc(C2SCC(=O)Nc3c2c(=O)[nH]n3C2CCCCCC2)cc(OC)c1OC (stereo not given)	4.3	-5.5	i	-3.9
CCN(CC)c1ccc(N=Cc2c(O)n(-c3ccccc3)c(=O)[nH]c2=O)cc1	7.1	0.5	i	39.4*	caTPT1 confirm=59.3*;RNase T1 inh=71.2*
CCOc1ccc(-n2c(O)c(C=Nc3ccc(N(CC)CC)cc3)c(=O)[nH]c2=O)cc1	-7.2	5.4	i	30.9*	caTPT1 confirm=41.9*;RNase T1 inh=55.6*
CCCCN=Cc1c(O)n(-c2c(C)cc(C)cc2C)c(=O)[nH]c1=O	10.7	6.2	i	32.6*	caTPT1 confirm=33.6*;RNase T1 inh=45.0*
CN1C(=O)N(C)C(=O)C2(Cc3cc(NC(=O)c4ccc(F)cc4)ccc3N3CCCC32)C1=O (stereo not given)	8.2	12.8	i	30.3*	caTPT1 confirm=23.4;RNase T1 inh=36.8*
NCCc1cc(O)c(O)cc1O	18.9	-13.3	i	nt
NC(Cc1cc(O)c(O)cc1O)C(=O)O (stereo not given)	nt	nt	nt	30.5*
CN1C(=O)/C(=C/c2cccn2-c2ccc3ccccc3c2)C(=O)NC1=S	5.7	-6.8	i	38.0*	caTPT1 confirm=16.9;RNase T1 inh=20.6
CC(C)(C#CCCCCC#CC(C)(C)[N+](C)(C)C)[N+](C)(C)C	nt	nt	nt	3.4
CCCCCn1c(=O)c(C(=O)Nc2ccccc2Cl)c(O)c2ccccc21	-0.3	1.7	i	-1.8
COCCNC(=O)Cn1cc(/C=C2\C(=O)NC(=O)N(c3cccc(C)c3C)C2=O)c2ccccc21	0.2	2.1	i	11.2
Cc1ccnc(NC(=O)CCCc2ccc(N(CCCl)CCCl)cc2)n1	83.8*	8.7	i	nt
COCCCNC(=O)Cn1cc(/C=C2\C(=O)NC(=O)N(c3ccccc3F)C2=O)c2ccccc21	0.3	57.0*	i	19.9
CCn1nc(-c2cccs2)nc2c(=O)n(C)c(=O)nc1-2	63.0*	100.2*	i	nt
CCCNC(=O)c1c(N)n(CC2CCCO2)c2nc3ccccc3nc12 (stereo not given)	39.5*	-1.9	i	1.1
Cc1cc(C)c(S(=O)(=O)N2Cc3ccccc3-n3nncc3C2)c(C)c1	-1.7	0.5	i	nt
Cn1c(O)c(/C=N/c2ncccn2)c(=O)n(C)c1=O	1.3	-0.2	i	6.3
CC(=O)c1c(O)n(-c2cccc(Cl)c2)c(=O)[nH]c1=O (tested in a mixture with another compound)	12.2	13.5	i	28.4*	caTPT1 confirm=33.8*;RNase T1 inh=42.7*
O=C1NC(=O)N(c2ccccc2F)C(=O)/C1=C/c1ccc(Sc2nc3ccccc3[nH]2)o1	29.4	14.1	+	0.7
C=CCN1CCc2cccc3c2[C@H]1Cc1ccc(O)c(O)c1-3	-1.7	1.7	i	-3.7
C[C@@]12N[C@@H](Cc3ccccc31)c1ccccc12	-4.2	1.2	i	0.8
Cc1ccccc1-n1c(O)c(C=Nc2ccc3c(c2)OCO3)c(=O)[nH]c1=O	0.4	-0.3	i	4.1
O=C1CC(=O)N(Cc2ccccc2)C(=O)N1Cc1ccccc1	36.1*	52.3*	nt	nt
SMILES	CSN deneddyl inh	HNF4A DNA FP	Rpn11 block	TPT1 inh	others
CCc1nnc(NS(=O)(=O)c2ccc(N=Cc3c(O)n(-c4ccc(Cl)cc4)c(=O)[nH]c3=O)cc2)s1	8.4	4.0	i	40.3*	caTPT1 confirm=8.2;RNase T1 inh=14.1
CCCCn1c(=O)c(C(=O)Nc2ccccc2C)c(O)c2ccccc21	1.9	39.1*	i	-0.5
COCCCn1c(N)c(C(=O)NCCC(C)C)c2nc3ccccc3nc21	36.6*	1.9	i	2.2
Cc1cc(C=C(C#N)C#N)ccc1N1CCCC1	13.1	6.5	i	126.0*	caTPT1 confirm=120.3*;RNase T1 inh=139.2*
CCN(CC)c1ccc(N=Cc2c(O)n(-c3ccccc3C)c(=O)[nH]c2=O)cc1	13.4	13.8	+	68.8*	caTPT1 confirm=72.3*;RNase T1 inh=83.8*
CCOC(=O)c1sc(/N=C/c2c(O)n(-c3ccccc3)c(=O)[nH]c2=O)c(C#N)c1C	16.4	11.8	i	31.7*	caTPT1 confirm=17.0;RNase T1 inh=20.1
Cc1ccc(S(=O)(=O)N2Cc3cc(-c4ccccc4)ccc3-n3nncc3C2)cc1	2.0	47.9*	i	nt
COc1ccc(NC(=S)N2Cc3ccccc3-n3nncc3C2)c(OC)c1	7.3	3.4	i	nt
Cc1cccc(C)c1-n1nnnc1C(c1cccs1)N1CCC2(CC1)C(=O)NCN2c1ccccc1 (stereo not given)	1.9	3.7	i	nt
O=C(NC(=S)N1C[C@H]2C[C@H](C1)c1cccc(=O)n1C2)c1ccc(Cl)cc1Cl	7.4	-3.1	i	-4.1
COc1cccc(-n2c(CN3CCN(C)CC3)nc3ccc([N+](=O)[O-])cc3c2=O)c1	2.3	1.8	i	4.3
CN1CCC2(CC1)C(C#N)=C(N)NC(S)=C2C#N	6.7	31.1	nt	50.5*!	caTPT1 confirm=15.7;RNase T1 inh=28.0*
O=S(=O)(c1cc(Cl)cc(Cl)c1)N1Cc2cc(-c3ccccc3)ccc2-n2nncc2C1	-1.6	-1.4	i	nt
CC12CC(=O)C3C(CCC4CC(=O)C=CC43C)C1CCC2=O (stereo not given)	2.1	-1.1	i	nt
O=[N+]([O-])/C=C/c1c(Cl)cccc1Cl	0.1	2.4	i	nt
O=C1NC(=O)N(c2ccccc2)C(=O)/C1=C/c1ccc(Sc2ccccc2)o1	7.2	0.9	i	0.6
COc1ccc(Cn2c(O)c(C=NCCCn3ccnc3)c(=O)[nH]c2=O)cc1	2.5	1.2	i	3.4
CC(=O)Nc1ccc2c(c1)CC1(C(=O)N(C)C(=O)N(C)C1=O)C1CCCN21 (stereo not given)	-0.5	2.2	i	0.8
CN(C)c1cc[n+](CC(O)C[n+]2ccc(N(C)C)cc2)cc1	0.6	1.2	i	1.2
CCCOc1ccc(C(=O)NC(=S)N2C[C@H]3C[C@H](C2)c2cccc(=O)n2C3)cc1	5.7	-3.1	i	-3.3
CCN(CC)c1ccc(N=Cc2c(O)n(Cc3ccccc3)c(=O)[nH]c2=O)cc1	-3.4	13.1	i	22.7
CC12CCC(=O)CC1CCC1C2C(=O)CC2(C)C1CCC2(C)O (stereo not given)	-1.6	4.7	i	nt
Cn1cc(C=C(C#N)C#N)c2ccccc21	36.3*	9.9	nt	1.6
COc1ccc(CC2(CCc3ccncc3)C(=O)NC(=O)NC2=O)cc1OC	5.6	1.1	i	-0.1
CCOC(=O)c1c(/N=C/c2c(O)n(-c3cccc(C)c3)c(=O)[nH]c2=O)sc2c1CCCC2	-0.2	25.1	i	17.4
